# pIC50: −log10 of the molar value. Activity calls are given as the source filed them. The calls are words filed in the database; no cut-off is given here.
# Legend:
# Trypanosoma cruzi [1] = assay: Antitrypanosomal activity against bloodstream trypomastigotes form of Trypanosoma cruzi CL Brener infected in BALB/c mouse assessed as reduction in parasitemia at 100 mg/kg, po qd administered for 5 days starting from day 114 post infection followed by cyclophosphamide induced immunosuppression on days 135, 139 and 143 post infection and measured for 149 days by bioluminescence analysis; assay type: functional, organism-based; conditions: time 5.0 day
# Method in brief: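 Female BALB/c mice, 8 weeks old, ~18 g, 5 per group. Infected i.p. with 10^3 bloodstream trypomastigotes of bioluminescent CL Brener (pTRIX2-RE9h). From day 114 p.i., oral dosing once daily for 5 days: reference drugs at 100 mg/kg in HPMC-SV with 5% DMSO, PEG400 vehicle at 50 mg/kg. Cyclophosphamide 200 mg/kg i.p. on days 135, 139 and 143. Final imaging day 149. Ex vivo organ bioluminescence days 149-151.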
# L6 = assay: Cytotoxicity against rat L6 cells assessed as reduction in cell viability incubated for 72 hrs by alamar blue assay; assay type: ADME, cell-based; conditions: L6, 72 h
# [2] = Selectivity index, ratio of IC50 for cytotoxicity against rat L6 cells to IC50 for antitrypanosomal activity against Trypanosoma cruzi Tulahuen strain C2C4 amastigotes infected in rat L6 cells
# [3] = Kinetic solubility of compound in water sonicated for 15 mins by HPLC analysis
# Trypanosoma cruzi [4] = assay: Antitrypanosomal activity against Trypanosoma cruzi amastigotes assessed as inhibition of parasite growth at 10 ug/ml relative to control
# Trypanosoma cruzi [5] = assay: Antitrypanosomal activity against Trypanosoma cruzi Tulahuen strain C2C4 amastigotes infected in rat L6 cells assessed as inhibition of parasite growth incubated for 96 hrs by chlorophenol red-fl-D-galactopyranoside based colorimetric analysis; assay type: functional, organism-based; conditions: for pIC50: Tulahuen strain C2C4, L6, 96 h; for IC90: Tulahuen strain C2C4, L6, time 96 hrs
# Method in brief: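 Tulahuen strain TcVI T. cruzi expressing β-galactosidase, grown in L6 rat skeletal myoblast host cells. IC50/IC90 growth inhibition. Each value is the mean of ≥2 independent determinations using fresh sample stock.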
# [6] = Selectivity index, ratio of IC50 for cytotoxicity against rat 3T3 cells to IC50 for antitrypanosomal activity against Trypanosoma cruzi Tulahuen strain C2C4 amastigotes infected in rat 3T3 cells
# [7] = Inhibition of Trypanosoma cruzi Tulahuen C4 strain CYP51 expressed in Escherichia coli by fluorescence based assay
# Trypanosoma cruzi [8] = assay: Antitrypanosomal activity against Trypanosoma cruzi Tulahuen strain C2C4 amastigotes infected in […] cells assessed as reduction in parasite growth incubated for 48 hrs by chlorophenol red-fl-D-galactopyranoside based colorimetric analysis relative to control; assay type: functional
# Trypanosoma cruzi [9] = assay: Antitrypanosomal activity against Trypanosoma cruzi Tulahuen strain C2C4 amastigotes infected in […] cells assessed as reduction in parasite growth incubated for 48 hrs by chlorophenol red-fl-D-galactopyranoside based colorimetric analysis; assay type: functional, organism-based; conditions: for pIC50: Tulahuen strain C2C4, NIH3T3, 48 h; for IC90: Tulahuen strain C2C4, NIH3T3, time 48 hrs
# [10] = Cytotoxicity against rat 3T3 cells assessed as reduction in cell viability incubated for 72 hrs by alamar blue assay; assay type: ADME, cell-based; conditions: NIH3T3, 72 h
# [11] = Half life in human liver microsomes incubated for 60 mins
# [12] = Metabolic stability in human liver microsomes assessed as parent compound remaining incubated for 1 hr; assay type: ADME, Microsome; conditions: read-out: Stabilty
# Method in brief: (§1)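 Pooled human or CD-1 mouse liver microsomes at 0.4 mg/mL microsomal protein. Percent parent remaining after 1 h incubation.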
# [13] = Metabolic stability in CD-1 mouse liver microsomes assessed as parent compound remaining incubated for 1 hr; assay type: ADME, Microsome; method in brief: as §1
pIC50 (Trypanosoma cruzi [5]),IC90 (Trypanosoma cruzi [5]),pIC50 (Trypanosoma cruzi [9]),IC90 (Trypanosoma cruzi [9]),SMILES,pIC50 (L6),selectivity ratio [2],pIC50 [7],%max (Trypanosoma cruzi [8]),pIC50 [10],further results
,,,,CSc1ccc(OCc2ncc([N+](=O)[O-])n2C)cc1,,,,,,Activity (Trypanosoma cruzi [1]): Active
7.33,0.13 µM,,,O=[N+]([O-])c1nc2n(n1)C[C@H](OCc1ccc(OCc3ccccc3)cc1)CO2,< 4.00,> 2130,,,,solubility kinetic at 0.25 h [3]: 0.18 µg/mL; inhibition at 10 µg/mL (Trypanosoma cruzi [4]): 12%
,,5.68,4.6 µM,CC1CS(=O)(=O)CCN1/N=C/c1ccc([N+](=O)[O-])o1 (stereo not given) [NIFURTIMOX],,,< 5.00,99%,< 3.90,selectivity ratio [6]: > 60; Activity (Trypanosoma cruzi [1]): Active
5.24,> 10 µM,,,O=[N+]([O-])c1cn2c(n1)OC[C@@H](OCc1ccc(-c3ccc(OC(F)(F)F)cc3Cl)cc1)C2,4.72,3.3,,,,
6.42,0.96 µM,,,O=[N+]([O-])c1cn2c(n1)OC(COc1ccc(-c3ccc(OC(F)(F)F)cc3)nn1)CC2 (stereo not given),4.38,111,,,,
,,6.02,2.3 µM,CC1(COc2ccc(OC(F)(F)F)cc2)Cn2cc([N+](=O)[O-])nc2O1 (racemic),,,< 5.00,68%,< 4.14,
,,5.70,16 µM,CSc1cnc2n1CC(C)(COc1ccc(OC(F)(F)F)cc1)O2 (stereo not given),,,< 5.00,93%,< 4.14,selectivity ratio ([6]; 3T3 cells): > 37
7.74,0.044 µM,7.13,0.33 µM,O=[N+]([O-])c1cn2c(n1)OC(COc1ccc(-c3ccc(F)nc3)cc1)CC2 (stereo not given),< 4.00,> 5560,< 5.00,98%,< 4.43,selectivity ratio ([6]; 3T3 cells): > 500
< 5.00,> 10 µM,,,O=[N+]([O-])c1cn2c(n1)OC[C@@H](OCc1cccc(-c3cccc(OC(F)(F)F)c3)c1)C2,4.89,,,,,inhibition at 10 µg/mL (Trypanosoma cruzi [4]): 65%
,,4.92,37 µM,O=C(Cn1ccnc1[N+](=O)[O-])NCc1ccccc1 [BENZNIDAZOLE],,,< 5.00,101%,< 3.90,selectivity ratio ([6]; 3T3 cells): > 11; Activity (Trypanosoma cruzi [1]): Active
6.05,,,,O=[N+]([O-])c1cn2c(n1)SCC(OCc1ccc(OCc3ccccc3)cc1)C2 (stereo not given),,,,,,
6.55,0.44 µM,,,O=[N+]([O-])c1cn2c(n1)S(=O)(=O)CC(OCc1ccc(COc3ccccc3)cc1)C2 (stereo not given),< 4.00,> 357,,,,half-life at 1 h [11]: 1.72 h; solubility kinetic at 0.25 h [3]: 0.13 µg/mL; inhibition at 10 µg/mL (Trypanosoma cruzi [4]): 95%
,,5.77,4.1 µM,CC1(COc2ccc(OC(F)(F)F)cc2)Cn2c(Br)cnc2O1 (stereo not given),,,6.28,87%,< 4.14,selectivity ratio ([6]; 3T3 cells): > 43
,,6.14,2.1 µM,CC1(COc2ccc(OC(F)(F)F)cc2)Cn2nc([N+](=O)[O-])nc2O1 (stereo not given),,,< 5.00,96%,< 4.14,selectivity ratio ([6]; 3T3 cells): > 101
5.92,,,,O=[N+]([O-])c1cn2c(n1)OCC(OCc1ccc(OCc3ccccc3)cc1)C2 (stereo not given),,,,,,
7.28,0.33 µM,,,O=[N+]([O-])c1cn2c(n1)OC(COc1ncc(-c3ccc(OC(F)(F)F)cc3)cn1)CC2 (stereo not given),4.72,358,,,,
6.15,1.6 µM,5.89,3 µM,CC1(COc2ccc(OC(F)(F)F)cc2)CCn2cc([N+](=O)[O-])nc2S1(=O)=O (stereo not given),< 4.00,> 143,< 5.00,101%,< 4.43,selectivity ratio ([6]; 3T3 cells): > 28; solubility kinetic at 0.25 h [3]: 1.1 µg/mL; remaining at 1 h [12]: 88%; remaining at 1 h [13]: 76%
6.62,1.1 µM,6.24,1 µM,O=[N+]([O-])c1cn2c(n1)OC[C@H](OCc1ccc(-c3ccc(OC(F)(F)F)cc3Cl)cc1)C2,4.60,104,< 5.00,99%,< 4.43,selectivity ratio ([6]; 3T3 cells): > 65; solubility kinetic at 0.25 h [3]: < 0.1 µg/mL; remaining at 1 h [12]: 85%; remaining at 1 h [13]: 76%
5.80,3.7 µM,,,CC1(COc2ccc(OC(F)(F)F)cc2)CCn2cc([N+](=O)[O-])nc2[S+]1[O-] (stereo not given),4.14,46,,,,

pIC50 (Trypanosoma cruzi [5]),IC90 (Trypanosoma cruzi [5]),pIC50 (Trypanosoma cruzi [9]),IC90 (Trypanosoma cruzi [9]),SMILES,pIC50 (L6),selectivity ratio [2],pIC50 [7],%max (Trypanosoma cruzi [8]),pIC50 [10],further results
7.40,0.18 µM,,,O=[N+]([O-])c1cn2c(n1)OC(COc1ccc(-c3ccc(OC(F)(F)F)cc3)cn1)CC2 (stereo not given),< 4.00,> 2500,,,,
6.34,1.3 µM,,,CC1(COc2ccc(OC(F)(F)F)cc2Cl)CCn2cc([N+](=O)[O-])nc2O1 (stereo not given),< 4.00,,,,,solubility kinetic at 0.25 h [3]: 0.61 µg/mL
6.60,0.71 µM,6.55,0.41 µM,O=[N+]([O-])c1cn2c(n1)OC[C@H](OCc1ccc(-c3ccc(C(F)(F)F)cc3Cl)cc1)C2,4.54,116,5.12,100%,< 4.43,selectivity ratio ([6]; 3T3 cells): > 132; solubility kinetic at 0.25 h [3]: < 0.1 µg/mL; remaining at 1 h [12]: 76%; remaining at 1 h [13]: 83%
6.25,1.9 µM,,,CC1(COc2ccc(OC(F)(F)F)c(F)c2)CCn2cc([N+](=O)[O-])nc2O1 (stereo not given),4.17,,,,,solubility kinetic at 0.25 h [3]: 0.95 µg/mL
,,,,O=[N+]([O-])c1cn2c(n1)OC(COc1ccc(-c3ccc(OC(F)(F)F)cc3)nc1)CC2 (stereo not given),,,,100%,,
,,5.33,10 µM,CC1(COc2ccc(OC(F)(F)F)cc2)Cn2ccnc2O1 (stereo not given),,,6.80,80%,< 4.14,selectivity ratio ([6]; 3T3 cells): > 16
6.77,0.56 µM,,,O=[N+]([O-])c1cn2c(n1)OC(COc1ccc(-c3ccc(F)cc3)nc1)CC2 (racemic),,,,,,
4.22,,,,O=[N+]([O-])c1cn2c(n1)OC[C@@H](OCc1ccc(-c3ccccc3)cc1)C2,,,,,,
7.31,0.31 µM,6.41,2.6 µM,O=[N+]([O-])c1cn2c(n1)OC[C@H](OCc1ccc(-c3ccc(OC(F)(F)F)cc3)cn1)C2,4.29,,< 5.00,80%,< 4.14,
7.46,0.089 µM,,,O=[N+]([O-])c1cn2c(n1)[S+]([O-])CC(OCc1ccc(COc3ccccc3)cc1)C2 (stereo not given),< 4.00,> 2860,,,,half-life at 1 h [11]: 2.6 h; solubility kinetic at 0.25 h [3]: 0.44 µg/mL; inhibition at 10 µg/mL (Trypanosoma cruzi [4]): 89%
5.32,> 10 µM,,,O=[N+]([O-])c1cn2c(n1)OC[C@@H](OCc1ccc(-c3ccc(C(F)(F)F)cc3Cl)cn1)C2,4.24,12,,,,
5.96,2.6 µM,,,CC1(COc2ccc(OC(F)(F)F)cc2)CCn2cc([N+](=O)[O-])nc2S1 (stereo not given),< 4.00,> 91,,,,
,,6.66,0.85 µM,CC1(COc2ccc(OC(F)(F)F)cc2)CCn2nc([N+](=O)[O-])nc2O1 (stereo not given),,,< 5.00,96%,< 4.43,selectivity ratio ([6]; 3T3 cells): > 168; solubility kinetic at 0.25 h [3]: 9.5 µg/mL; remaining at 1 h [12]: 91%; remaining at 1 h [13]: 92%
6.51,6.5 µM,,,CC1(COc2ccc(OC(F)(F)F)c(Cl)c2)CCn2cc([N+](=O)[O-])nc2O1 (stereo not given),4.28,,,,,solubility kinetic at 0.25 h [3]: 0.5 µg/mL
6.48,0.96 µM,,,O=[N+]([O-])c1cn2c(n1)OC(COc1cnc(-c3ccc(OC(F)(F)F)cc3)nc1)CC2 (stereo not given),4.15,212,,,,
6.68,6.7 µM,,,O=[N+]([O-])c1cn2c(n1)OC(COc1cnc(-c3ccc(OC(F)(F)F)cc3)cn1)CC2 (stereo not given),< 4.00,> 476,,,,
5.57,,,,O=[N+]([O-])c1cn2c(n1)OC[C@H](OCc1ccc(-c3ccccc3)cc1)C2,,,,,,
,,6.72,0.44 µM,O=[N+]([O-])c1cn2c(n1)OC[C@H](OCC#Cc1ccc(OC(F)(F)F)cc1)C2,,,< 5.00,99%,< 4.43,selectivity ratio ([6]; 3T3 cells): > 195

# Reference: ChEMBL document CHEMBL4706606, “Re-evaluating pretomanid analogues for Chagas disease: Hit-to-lead studies reveal both in vitro and in vivo trypanocidal efficacy” (Eur J Med Chem, 2020)
